# Reference: ChEMBL document CHEMBL4613270, “Structure-Activity Relationship Study Enables the Discovery of a Novel Berberine Analogue as the RXRα Activator to Inhibit Colon Cancer” (J Med Chem, 2020)
# pKd: −log10 of the molar value. Active and inactive are the calls of the source. The rule behind the calls is not given here.
# Key:
# [1] = biological target: T1, Retinoic acid receptor RXR-alpha (Homo sapiens) (UniProt P19793); test: Activation of RXRalpha (unknown origin) expressed in human KM12C cells co-expressing beta-catenin and c-Cbl assessed as induction of beta-caten interaction with c-Cbl at 25 to 50 uM incubated for 15 hrs by mammalian two-hybrid assay; format: cell-based
# T1 sequence (whole entry): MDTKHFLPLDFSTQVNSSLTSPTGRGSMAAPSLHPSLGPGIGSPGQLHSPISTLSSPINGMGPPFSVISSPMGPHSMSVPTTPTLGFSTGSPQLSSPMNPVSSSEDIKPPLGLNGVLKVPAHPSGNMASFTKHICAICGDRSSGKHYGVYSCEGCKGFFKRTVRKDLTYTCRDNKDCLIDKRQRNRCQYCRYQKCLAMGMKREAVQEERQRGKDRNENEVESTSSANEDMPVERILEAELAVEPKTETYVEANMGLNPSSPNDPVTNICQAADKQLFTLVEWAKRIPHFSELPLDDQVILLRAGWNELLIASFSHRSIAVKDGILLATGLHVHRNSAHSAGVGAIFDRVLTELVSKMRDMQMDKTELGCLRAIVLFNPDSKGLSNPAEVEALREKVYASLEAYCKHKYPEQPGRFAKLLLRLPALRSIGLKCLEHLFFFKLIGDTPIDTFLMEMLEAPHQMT
# Summary of the method: (§1)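 Mammalian two-hybrid: cells co-transfected by lipofection with pBIND-β-catenin/S33Y plus pACT-RXRα (RXRα–β-catenin) or pACT-c-Cbl (β-catenin–c-Cbl); 20 h after transfection, compound added for 15 h; cells lysed in passive lysis buffer, 4 °C, 1 h; firefly and Renilla luciferase read by dual-luciferase kit.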
# [2] = biological target: T2, Retinoic acid receptor RXR-alpha (Homo sapiens, UniProt P19793); test: Binding affinity to His-tagged RXRalpha LBD (unknown origin) expressed in Escherichia coli strain BL21 (DE3) by fluorescence quenching analysis
# T2 sequence (P19793 whole entry): T1 sequence (whole entry)
# Summary of the method: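 His-RXRα-LBD expressed from pET15b in E. coli BL21(DE3), induced with 0.1 mM IPTG at 16 °C for 16 h, purified on Ni-NTA. Protein held at 1 μM in PBS pH 7.4 and titrated with ligand (2–30 μM). Excitation 280 nm, emission scanned 290–600 nm, DMSO blank subtracted, each spectrum measured three times. Apparent Kd taken from the titration curve.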
# [3] = biological target: T1, Retinoic acid receptor RXR-alpha (Homo sapiens); test: In-vivo activation of RXRalpha in BALB/c mouse xenografted with human KM12C cells assessed as increase in p21 (WAF1/CIP) protein expression at 100 mg/kg, ig dosed daily for 15 days by immunohistochemistry analysis; format: functional, organism-based
# [4] = biological target: T1, Retinoic acid receptor RXR-alpha (Homo sapiens); test: Induction of conformational changes in His-tagged RXRalpha LBD (unknown origin) expressed in Escherichia coli strain BL21 (DE3) at 5 uM by circular dichroism spectroscopic assay
# Summary of the method: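 His-RXRα-LBD expressed in E. coli BL21(DE3) (0.1 mM IPTG, 16 °C, 16 h), Ni-NTA purified, diluted to 1 µM in 0.01 M phosphate buffer; compound 5 µM (0.01% DMSO). CD spectra recorded 180-260 nm at 25 °C, 0.1 cm path, 1 nm bandwidth, 20 nm/min, 5 min after compound addition.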
# [5] = Toxicity in BALB/c mouse xenografted with human KM12C cells assessed as effect on biochemical parameter by measuring triglyceride level at 100 mg/kg, ig dosed daily for 15 days by automatic chemistry analyzer based analysis (reference value: 0.96 +/- 0.056 mmol/L); format: organism-based; settings: in vivo, po, 360 h
# [6] = Toxicity in BALB/c mouse xenografted with human KM12C cells assessed as effect on biochemical parameter by measuring ALT level at 100 mg/kg, ig dosed daily for 15 days by automatic chemistry analyzer based analysis (reference value: 24.18 +/- 0.77 U/L); format: organism-based; settings: in vivo, po, 360 h
# [7] = biological target: T1, Retinoic acid receptor RXR-alpha (Homo sapiens); test: Activation of RXRalpha in human SW620 cells assessed as induction of beta-catenin protein degradation at 40 to 80 uM incubated for 15 hrs by Western blot analysis; format: cell-based; settings: SW-620
# [8] = biological target: T1, Retinoic acid receptor RXR-alpha (Homo sapiens); test: In-vivo activation of RXRalpha in BALB/c mouse xenografted with human KM12C cells assessed as effect on Ki67 protein expression at 100 mg/kg, ig dosed daily for 15 days by immunohistochemistry analysis; format: functional, organism-based
# [9] = biological target: T1, Retinoic acid receptor RXR-alpha (Homo sapiens); test: Activation of RXRalpha (unknown origin) expressed in human SW620 cells co-expressing beta-catenin assessed as induction of RXRalpha interaction with beta-catenin at 40 to 80 uM incubated for 15 hrs by mammalian two-hybrid assay; format: cell-based; settings: SW-620; summary of the method: as §1
# [10] = biological target: T1, Retinoic acid receptor RXR-alpha (Homo sapiens); test: In-vivo activation of RXRalpha in BALB/c mouse xenografted with human KM12C cells assessed as induction of beta-catenin protein degradation at 100 mg/kg, ig dosed daily for 15 days by immunohistochemistry analysis; format: functional, organism-based
# Summary of the method: (§2)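 KM12C cells (1×10^6 per mouse in 100 μL HBSS) injected subcutaneously into both flanks of nude mice; after seven days, randomized to three groups, dosed intragastrically once daily for 15 days with vehicle (CMC-Na) or 100 mg/kg compound; mice euthanized and tumors removed for analysis.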
# [11] = biological target: T1, Retinoic acid receptor RXR-alpha (Homo sapiens); test: Activation of RXRalpha in human HCT116 cells assessed as reduction in Cdc2 mRNA expression at 30 to 60 uM incubated for 15 hrs by real-time PCR analysis; format: cell-based; settings: HCT-116
# [12] = biological target: T1, Retinoic acid receptor RXR-alpha (Homo sapiens); test: Activation of RXRalpha in human SW620 cells assessed as […] crease in p21 (WAF1/CIP1) mRNA expression at 40 to 80 uM incubated for 15 hrs by real-time PCR analysis; format: cell-based; settings: SW-620
# [13] = biological target: T1, Retinoic acid receptor RXR-alpha (Homo sapiens); test: Activation of RXRalpha in human HCT116 cells assessed as reduction in c-Myc mRNA expression at 30 to 60 uM incubated for 15 hrs by real-time PCR analysis; format: cell-based; settings: HCT-116
# [14] = biological target: T1, Retinoic acid receptor RXR-alpha (Homo sapiens); test: Activation of RXRalpha (unknown origin) expressed in human SW620 cells co-expressing beta-catenin and c-Cbl assessed as induction of beta-caten interaction with c-Cbl at 40 to 80 uM incubated for 15 hrs by mammalian two-hybrid assay; format: cell-based; settings: SW-620; summary of the method: as §1
# [15] = biological target: T1, Retinoic acid receptor RXR-alpha (Homo sapiens); test: In-vivo activation of RXRalpha in BALB/c mouse xenografted with human KM12C cells assessed as reduction in Cdc2 protein expression at 100 mg/kg, ig dosed daily for 15 days by immunohistochemistry analysis; format: functional, organism-based; summary of the method: as §2
# [16] = biological target: T1, Retinoic acid receptor RXR-alpha (Homo sapiens); test: Activation of RXRalpha in human SW620 cells assessed as reduction in c-Myc mRNA expression at 40 to 80 uM incubated for 15 hrs by real-time PCR analysis; format: cell-based; settings: SW-620
# [17] = biological target: T1, Retinoic acid receptor RXR-alpha (Homo sapiens); test: Activation of RXRalpha in human SW620 cells assessed as inhibition of Wnt/beta-catenin-dependent transcriptional activity at 40 to 80 uM incubated for 15 hrs by TOP/FOP luciferase assay; format: cell-based; settings: SW-620
# Summary of the method: (§3)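 TOP/FOP reporter: cells co-transfected by lipofection with pRL-TK plus TOPflash or FOPflash; compound added 20 h after transfection for 15 h; passive lysis at 4 °C, 1 h; firefly and Renilla luciferase measured by dual-luciferase assay.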
# [18] = biological target: T1, Retinoic acid receptor RXR-alpha (Homo sapiens); test: Activation of RXRalpha in human KM12C cells assessed as inhibition of Wnt/beta-catenin-dependent transcriptional activity at 25 to 50 uM incubated for 15 hrs by TOP/FOP luciferase assay; format: cell-based; summary of the method: as §3
SMILES,Activity [1],pKd [2],Activity [3],Activity [4],Activity [5] [mmol/L],Activity [6] [U/L],Activity [7],Activity [8],Activity [9],Activity [10],Activity [11],Activity [12],Activity [13],Activity [14],Activity [15],Activity [16],Activity [17],Activity [18]
COc1ccc2c(c1)CC[n+]1cc3c(OC)cccc3cc1-2.[Cl-],Active,4.72,Active,Active,0.74,27.2,Active,Active,Active,Active,Active,Active,Active,Active,Active,Active,Active,Active
COc1ccc2cc3[n+](cc2c1OC)CCc1cc2c(cc1-3)OCO2.[Cl-] [BERBERINE CHLORIDE],Active,4.61,Active,Active,0.77,27.9,Active,Active,Active,Active,Active,Active,Active,Active,Active,Active,Active,Active
